pIC50: −log10 of the molar value.
What was measured:
[1] = system: HEL cells; assay: Growth inhibition, HEL cells; type: cell-based, human; settings: 72 hours
Method in brief: (§1)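 Cells grown 72 h with varying concentrations of test compound. Media: Ba/F3:JAK2V617F in RPMI 1640 with 10% FBS plus 1% WEHI-3B conditioned medium (IL-3 source); 32D:p210T315I in IMDM with 10% FBS; K562 in RPMI 1640 with 10% FBS; HEL and SET-2 in RPMI 1640 with 20% and 10% heat-inactivated FBS. Viability by Trypan blue exclusion; GI50 from percent viable cells plotted against drug concentration.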

[2] = molecular target: recombinant V617F mutant JAK2 (aa 532-1132) (Homo sapiens, UniProt O60674, V617F); assay: Radiometric kinase assay, recombinant V617F mutant JAK2; type: biochemical; settings: read-out: IC50, kinase activity of mutant JAK2 (V617F); JAK2-V617F aa 532-1132, GST-Abltide substrate, 20 μM ATP
[3] = system: SET2 cells; assay: Growth inhibition, SET-2 cells; type: cell-based, human; settings: SET2 cells (hemizygous V617F), 72 hours
Method in brief: as §1

[4] = system: Ba/F3:JAK2V617F cells; assay: Growth inhibition, Ba/F3:JAK2V617F cells; type: cell-based, mouse; settings: 72 hours
Method in brief: as §1

[5] = system: JAK2 phosphorylation in Ba/F3:JAK2V617F cells; assay: JAK2 phosphorylation in IL-3-stimulated Ba/F3:JAK2V617F cells; type: cell-based, mouse; settings: 2 hours, with recombinant IL-3
Method in brief: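 Mid-log-phase Ba/F3:JAK2V617F cells were treated 2 h with the test compound at the indicated concentrations, including 1 h with 5 ng/mL recombinant mouse IL-3. Washed cells were lysed in detergent buffer. 50 µg of clarified lysate was run on SDS-PAGE and immunoblotted with anti-phospho-JAK2 (Tyr1007/1008). Blots were stripped and reprobed for total JAK2.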

[6] = system: K562 cells; assay: Growth inhibition, K562 cells; type: cell-based; settings: Homo sapiens, K562, 72 h
Method in brief: as §1

[7] = system: STAT-5 phosphorylation in 32D:p210T315I cells; assay: STAT-5 phosphorylation in 32D:p210T315I cells; type: cell-based, murine; settings: 2 hours
Method in brief: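 Exponentially growing 32D:p210T315I cells, kept in IMDM with 10% FBS, were given the test compound at the indicated concentrations for 2 h. They were then PBS-washed and lysed in detergent buffer. 50 µg of clarified lysate underwent SDS-PAGE and Western blotting for phospho-STAT-5.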

[8] = system: 32D:p210T315I cells; assay: Growth inhibition, 32D:p210T315I cells; type: cell-based, murine; settings: Mus musculus, 72 h
Method in brief: as §1

recombinant V617F mutant JAK2 (aa 532-1132), sequence (O60674 532-1132 V617F): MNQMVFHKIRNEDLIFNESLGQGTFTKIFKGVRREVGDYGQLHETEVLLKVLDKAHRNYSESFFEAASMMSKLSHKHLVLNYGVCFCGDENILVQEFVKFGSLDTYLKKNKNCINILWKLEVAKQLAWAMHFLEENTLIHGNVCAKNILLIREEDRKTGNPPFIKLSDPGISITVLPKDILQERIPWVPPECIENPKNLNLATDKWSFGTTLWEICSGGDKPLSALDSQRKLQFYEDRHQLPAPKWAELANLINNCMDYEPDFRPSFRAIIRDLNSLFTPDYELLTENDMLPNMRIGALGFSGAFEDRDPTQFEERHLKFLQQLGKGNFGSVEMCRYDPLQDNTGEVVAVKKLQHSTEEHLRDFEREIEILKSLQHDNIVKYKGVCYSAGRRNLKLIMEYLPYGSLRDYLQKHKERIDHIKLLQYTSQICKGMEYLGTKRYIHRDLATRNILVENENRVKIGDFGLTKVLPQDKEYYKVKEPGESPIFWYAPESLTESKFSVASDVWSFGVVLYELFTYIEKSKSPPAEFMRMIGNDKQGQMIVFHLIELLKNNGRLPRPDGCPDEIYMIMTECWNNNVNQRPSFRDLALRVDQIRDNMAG

Row | GI50 [6] | SMILES | GI50 [1] | pIC50 [2] | GI50 [3] | GI50 [4] | inhibition of JAK2 phosphorylation in cells [5] | inhibition of STAT-5 phosphorylation [7] | GI50 [8]
1 | – | N#C/C(=C/c1ccc(O)c(O)c1)C(=O)NCc1ccccc1 [AG490] | > 20 µM | 4.48 | > 20 µM | 1 µM | did not inhibit JAK2 phosphorylation | – | –
2 | 0.1 to 0.2 µM | Cc1ccc(NC(=O)c2ccc(CN3CCN(C)CC3)cc2)cc1Nc1nccc(-c2cccnc2)n1 [imatinib] | – | – | – | – | – | failed to do so | 20 to 30 µM

Reference: publication PMC2921666 (Genes & cancer, 2010)
